The record followed here is ChEMBL document CHEMBL1795267, “Synthesis of enantiomerically pure D- and L-bicyclo[3.1.0]hexenyl carbanucleosides and their antiviral evaluation” (Bioorg Med Chem, 2011).

In brackets after ≈: the same amount, converted by molar mass. Activity calls are given as the source filed them. The calls are words filed in the database; no cut-off is given here. Where only a bound is given, the exact number is not on record here.

For data set [1], the system named is Human immunodeficiency virus 2. Nature of the data set: Antiviral activity against HIV2 ROD infected in human MT4 cells assessed as reduction in virus induced cytopathicity measured 5 days post infection by MTT assay. In kind it is functional, organism-based. As to conditions: Human immunodeficiency virus 2, ISOLATE ROD, MT4, 120 h. An outline of the steps:
(§1)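 MT-4 cells (HTLV-1-carrying human T cells; RPMI-1640, 10% FBS, 2 mM L-glutamine) infected with cell-free HIV-1 IIIB or HIV-2 ROD at 100 TCID50/mL for 1.5 h at 37 °C, then plated at 1.0×10^5 cells/mL with serial compound dilutions (DMSO stock, at most 0.5% DMSO final) in triplicate. Cultured 5 days at 37 °C. Virus-induced cytopathicity read by MTT. IC50 is the concentration giving 50% protection.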

Data set [2] has as its system Human immunodeficiency virus 1. As to the kind of experiment: Antiviral activity against HIV1 3B infected in human MT4 cells […] with HTLV1 assessed as reduction in virus induced cytopathicity measured 5 days post infection by MTT assay. The data set is classed as functional, organism-based. As to conditions: Human immunodeficiency virus 1, 3B, MT4, 120 h. A digest of the protocol: as §1
Background: Damage to the host cells serves as the signal in cytopathic effect assays.

The next data set has as its system Coxsackievirus B3. As to the kind of experiment: Antiviral activity against Coxsackie virus B3 up to 100 ug/mL. The data set is classed as functional, organism-based.
For a further data set, the system named is Coxsackievirus B1. Nature of the data set: Antiviral activity against Coxsackie virus B1 up to 100 ug/mL. The data set is classed as functional, organism-based.
The next data set concerns MT4. As to the kind of experiment: Toxicity against human MT4 cells by MTT assay. In kind it is cell-based. A digest of the protocol: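 Uninfected MT-4 cells (HTLV-1-carrying T4+ line) at 1.0×10^5 cells/mL in RPMI-1640/10% FBS, gentamycin, 2 mM L-glutamine, run in triplicate alongside infected cultures for 5 days at 37 °C, 5% CO2. Compounds were diluted from DMSO, final DMSO ≤0.5%. Read by MTT (1.5 h), formazan dissolved in acidic 2-propanol, A540/690. CC50 is the concentration reducing viability by 50%.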
For orientation: Tetrazolium assays rely on reduction of a dye to a coloured formazan, in cell work by metabolically active cells.

The subject of a further data set is Poliovirus 3. Nature of the data set: Antiviral activity against Human poliovirus 3 up to 100 ug/mL. The data set is classed as functional, organism-based.
Data set [3] in a line: Selectivity index, ratio of CC50 for human MT4 cells to IC50 for HIV1 3B. In kind it is functional. An outline of the steps:
(§2)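 Uninfected MT-4 cells (1.0×10^5 cells/mL) were cultured for 5 days at 37 °C with compound in parallel with the infected cultures. Viability was read by MTT (1.5 h with MTT, formazan dissolved in acidic 2-propanol, absorbance at 540/690 nm). CC50 is the concentration reducing viability of uninfected cells by 50%. Index = CC50/IC50 against the HIV-1 IIIB or HIV-2 ROD MT-4 assay.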

The nature of data set [4]: Selectivity index, ratio of CC50 for human MT4 cells to IC50 for HIV2 ROD. The data set is classed as functional. A digest of the protocol:
as §2

A further data set has as its system Feline coronavirus. Nature of the data set: Antiviral activity against Feline coronavirus WSU up to 100 ug/mL. In kind it is functional, organism-based.
The test system of the next data set is Influenza B virus. Nature of the data set: Antiviral activity against influenza B virus Panama up to 100 ug/mL. The data set is classed as functional, organism-based.
Data set [5] concerns Influenza A virus. As to the kind of experiment: Antiviral activity against influenza A virus H1N1 Taiwan up to 100 ug/mL. In kind it is functional, organism-based.
The subject of data set [6] is Feline infectious peritonitis virus. As to the kind of experiment: Antiviral activity against Feline infectious peritonitis virus WSU up to 100 ug/mL. The data set is classed as functional.
A further data set has as its system Human alphaherpesvirus 2. Nature of the data set: Antiviral activity against HSV2. In kind it is functional, organism-based.
Data set [7] concerns Influenza A virus. As to the kind of experiment: Antiviral activity against Influenza A virus H3N2 Johannesburg up to 100 ug/mL. The data set is classed as functional, organism-based.

Usually IC50 stands for the concentration that gives 50% inhibition. By CC50 is commonly meant the concentration giving 50% cytotoxicity. For `Nc1ccn([C@@H]2C=C[C@@]3(CO)C[C@@H]23)c(=O)n1`, the IC50 in data set [1] and in data set [2] was above 100 µg/mL each time. The inhibition entry in the data set with Coxsackievirus B3, in the data set with Coxsackievirus B1 and with Poliovirus 3 was “inactive” in each case. This molecule also yielded a CC50 in the data set with MT4 above 100 µg/mL.

Take `Nc1ncnc2c1ncn2[C@@H]1C=C[C@@]2(CO)C[C@@H]12`: the IC50 in data set [1] and in [2] was above 100 µg/mL throughout. The inhibition entry with Coxsackievirus B3, in the data set with Coxsackievirus B1 and with Poliovirus 3 was “inactive” each time.

Take `Nc1ccn([C@H]2C=C[C@]3(CO)C[C@H]23)c(=O)n1`: the “Ratio CC50/IC50” value in data set [3] and in [4] was below 1 throughout. For the same molecule, the concentration for half-maximal inhibition (IC50) in data set [1] and in [2] was above 61.8 µg/mL in each case. The inhibition result in the data set with Coxsackievirus B3, with Coxsackievirus B1 and in the data set on Poliovirus 3 was “inactive” throughout. In the data set with MT4, this molecule yielded a CC50 of 61.8 µg/mL (≈ 282 µM).

`Cc1cn([C@H]2C=C[C@]3(CO)C[C@H]23)c(=O)[nH]c1=O`: the results for the “Ratio CC50/IC50” value in data set [3] and in data set [4] were 263 and 76, respectively. The half-maximal inhibitory concentration (IC50) came to 0.112 µg/mL (≈ 0.478 µM) in data set [1] and 0.033 µg/mL (≈ 0.141 µM) in data set [2]. For the same molecule, the inhibition entry with Coxsackievirus B3, with Coxsackievirus B1 and in the data set on Poliovirus 3 was “inactive” throughout. The same molecule showed a CC50 with MT4 of 8.558 µg/mL (≈ 36.5 µM).

Take `O=c1ccn([C@@H]2C=C[C@@]3(CO)C[C@@H]23)c(=O)[nH]1`: in data set [2], the half-inhibitory concentration (IC50) is above 100 µg/mL. Moreover, the inhibition entry in the data set on Coxsackievirus B3, in the data set on Coxsackievirus B1 and in the data set with Poliovirus 3 was “inactive” in each case.

Consider `Cc1cn([C@@H]2C=C[C@@]3(CO)C[C@@H]23)c(=O)[nH]c1=O`, for which the inhibition entry (in the data set on Feline coronavirus; in the data set with Influenza B virus; with Influenza A virus [5]; in the data set with Coxsackievirus B3; with Coxsackievirus B1; in data set [6]) was “inactive” throughout. Further, the inhibition entry with Poliovirus 3 and with Influenza A virus [7] was “inactive” each time. For the same molecule, the “Ratio CC50/IC50” value is reported as above 85.09 in [3] and above 44.05 in data set [4]. Moreover, the results for the IC50 (in data set [1]; in data set [2]; with Human alphaherpesvirus 2) were 2.27 µg/mL (≈ 9.69 µM), 1.18 µg/mL (≈ 5.02 µM) and 59.2 µg/mL (≈ 253 µM), respectively. In addition, the CC50 in the data set with MT4 was above 100 µg/mL.

As to `Nc1ncnc2c1ncn2[C@H]1C=C[C@]2(CO)C[C@H]12`, the “Ratio CC50/IC50” value in data set [3] is above 2.47. Moreover, in [2], the 50% inhibitory concentration (IC50) stood at 40.5 µg/mL (≈ 166 µM). For the same molecule, the inhibition result in the data set on Coxsackievirus B3, with Coxsackievirus B1 and in the data set with Poliovirus 3 was “inactive” each time. The same molecule displayed a CC50 in the data set on MT4 above 100 µg/mL.

In the case of `O=c1nc(O)ccn1[C@H]1C=C[C@]2(CO)C[C@H]12`, the IC50 in [1] and in [2] was above 100 µg/mL throughout. The inhibition entry in the data set on Coxsackievirus B3, in the data set with Coxsackievirus B1 and in the data set on Poliovirus 3 was “inactive” each time. Further, the CC50 in the data set with MT4 was above 100 µg/mL.

As to `O=c1[nH]cnc2c1ncn2[C@H]1CC[C@@H](CO)O1` [DIDANOSINE], the figures for the “Ratio CC50/IC50” value in data set [3] and in data set [4] were above 43.29 and above 17.38, respectively. For the same molecule, the IC50 in data set [1] was determined as 5.76 µg/mL (≈ 24.4 µM); in data set [2] it was 2.31 µg/mL (≈ 9.78 µM). In the data set on MT4, this molecule yielded a CC50 above 100 µg/mL.

In the case of `Nc1nc(O)c2ncn([C@@H]3C=C[C@@]4(CO)C[C@@H]34)c2n1`, the IC50 in [1] and in data set [2] was above 100 µg/mL throughout. Further, the inhibition result in the data set with Coxsackievirus B3, in the data set on Coxsackievirus B1 and with Poliovirus 3 was “inactive” in each case. Moreover, the half-maximal cytotoxic concentration (CC50) with MT4 was above 100 µg/mL.

For `Nc1ccn([C@H]2CC[C@@H](CO)O2)c(=O)n1` [ZALCITABINE], the “Ratio CC50/IC50” value in data set [3] amounted to 248.73; in [4], 266.7. In addition, the IC50 in data set [1] was determined as 0.04 µg/mL (≈ 0.189 µM); in [2] it was 0.043 µg/mL (≈ 0.204 µM). Further, the CC50 in the data set with MT4 came out at 10.66 µg/mL (≈ 50.5 µM).
